Laboratory results published in ChEMBL document CHEMBL1130336, “Polyanion inhibitors of human immunodeficiency virus and other viruses. 6. Micelle-like anti-HIV polyanionic compounds based on a carbohydrate core” (J Med Chem, 1997).

Assays:
CEM-4 [1] = test: Concentration required to reduce the viability of uninfected CEM-4 cells by 50%; format: functional; settings: Homo sapiens
How it was run: (§1)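 Cytotoxicity in uninfected CEM-4 or MT-4 cells, measured as inhibition of cell growth. The value is the concentration that lowers viability by 50%.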

CEM-4 [2] = test: Inhibitory concentration required to inhibit HIV-induced cytopathicity in CEM-4 cells by 50%; format: functional, cell-based; settings: Homo sapiens
How it was run: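 CEM-4 cells infected with HIV-1 (strain HTLV-III_B/LAI). The end point is 50% inhibition of HIV-induced cytopathicity.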

E6SM [3] = test: Concentration required to cause a microscopically detectable alteration of normal E6SM cell morphology; format: functional, cell-based; settings: Homo sapiens, read-out: IC50
How it was run: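 Minimum cytotoxic concentration, read microscopically as the level that causes a detectable alteration of normal cell morphology.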

E6SM [4] = test: Concentration required to reduce herpes simplex virus-1TK( B2006) inducted cytopathicity by 50% (E6SM cells); format: functional, cell-based; settings: Homo sapiens
How it was run: (§2)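 Virus was added in the presence of compound, and the cells were incubated until cytopathic effect was scored. The value is the concentration that reduces virus-induced CPE by 50%.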

E6SM [5] = test: Concentration required to reduce herpes simplex virus-1TK (F) inducted cytopathicity by 50% (E6SM cells); format: functional, cell-based; settings: Homo sapiens; how it was run: as §2
E6SM [6] = test: Concentration required to reduce herpes simplex virus-1TK (KOS) inducted cytopathicity by 50% (E6SM cells); format: functional, cell-based; settings: Homo sapiens; how it was run: as §2
E6SM [7] = test: Concentration required to reduce herpes simplex virus-1TK (McIntyre) inducted cytopathicity by 50% (E6SM cells); format: functional, cell-based; settings: Homo sapiens; how it was run: as §2
E6SM [8] = test: Concentration required to reduce herpes simplex virus-1TK (VMW1837) inducted cytopathicity by 50% (E6SM cells); format: functional, cell-based; settings: Homo sapiens; how it was run: as §2
E6SM [9] = test: Concentration required to reduce herpes simplex virus-2(196) inducted cytopathicity by 50% (E6SM cells); format: functional, cell-based; settings: Homo sapiens; how it was run: as §2
E6SM [10] = test: Concentration required to reduce herpes simplex virus-2(G) inducted cytopathicity by 50% (E6SM cells); format: functional, cell-based; settings: Homo sapiens; how it was run: as §2
Vaccinia virus = test: Concentration required to reduce vaccinia virus-inducted cytopathicity by 50% (E6SM cells); format: functional, organism-based, Orthopoxvirus vaccinia; settings: Orthopoxvirus vaccinia, E6SM
[11] = system: Human immunodeficiency virus 1; test: Concentration required to inhibit by 50% human immunodeficiency virus-1 induced syncytium formation upon coculturing persistently HIV-infected HUT-78 cells with MOLT-4 cells; format: functional, organism-based; settings: Human immunodeficiency virus 1, MOLT-4
How it was run: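 MOLT-4 (clone 8) cells at 1 × 10^6 cells/mL, cocultured with an equal number of persistently infected HUT-78/HIV-1 or HUT-78/HIV-2 cells across a range of compound concentrations. Giant cells were counted under the microscope after 24 h of cocultivation. The value is the concentration giving 50% inhibition of syncytium formation.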

HEL [12] = test: Concentration required to inhibit HEL cell growth by 50%; format: functional, cell-based; settings: Homo sapiens
HEL [13] = test: Concentration required to reduce human cytomegalo virus(AD-169) inducted cytopathicity by 50% (HEL cells); format: functional, cell-based; how it was run: as §2
HEL [14] = test: Concentration required to reduce human cytomegalo virus(Davis) inducted cytopathicity by 50% (HEL cells); format: functional, cell-based; how it was run: as §2
HeLa [15] = test: Concentration required to cause a microscopically detectable alteration of normal Hela cell morphology; format: functional, cell-based; settings: Homo sapiens
HeLa [16] = test: Concentration required to reduce Coxsackie virus-inducted cytopathicity by 50% (HeLa cells); format: functional, cell-based; settings: Homo sapiens
HeLa [17] = test: Concentration required to reduce polio-1 virus-inducted cytopathicity by 50% (HeLa cells); format: functional, cell-based; settings: Homo sapiens
HeLa [18] = test: Concentration required to reduce vesicular stomatitis virus-inducted cytopathicity by 50% (HeLa cells); format: functional, cell-based; settings: Homo sapiens
MT4 [19] = test: Concentration required to reduce the viability of uninfected MT-4 cells by 50%; format: functional; settings: Homo sapiens; how it was run: as §1
MT4 [20] = test: Concentration required to inhibit human immunodeficiency virus-2 induced cytopathicity in MT-4 cells by 50%; format: functional, cell-based
How it was run: (§3)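 MT-4 cells infected with HIV-1 (strain HTLV-III_B/LAI) or HIV-2 (strain LAV_ROD). The end point is 50% inhibition of virus-induced cytopathicity.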

Vero [21] = test: Concentration required to cause a microscopically detectable alteration of normal Vero cell morphology; format: functional, cell-based; settings: Chlorocebus sabaeus
Vero [22] = test: Concentration required to reduce Coxsackie virus-inducted cytopathicity by 50% (Vero cells); format: functional, cell-based; settings: Chlorocebus sabaeus
Vero [23] = test: Concentration required to reduce Junin virus-inducted cytopathicity by 50% (Vero cells); format: functional, cell-based; settings: Chlorocebus sabaeus
Vero [24] = test: Concentration required to reduce forest virus-inducted cytopathicity by 50% (Vero cells); format: functional, cell-based; settings: Chlorocebus sabaeus
Vero [25] = test: Concentration required to reduce Tacaribe virus-inducted cytopathicity by 50% (Vero cells); format: functional, cell-based; settings: Chlorocebus sabaeus
Vero [26] = test: Concentration required to reduce parainfluenza-3 virus-inducted cytopathicity by 50% (Vero cells); format: functional, cell-based; settings: Chlorocebus sabaeus
Vero [27] = test: Concentration required to reduce reovirus-1 inducted cytopathicity by 50% (Vero cells); format: functional, cell-based; settings: Chlorocebus sabaeus
Vero [28] = test: Concentration required to reduce sindbis virus-inducted cytopathicity by 50% (Vero cells); format: functional, cell-based; settings: Chlorocebus sabaeus
MT4 [29] = test: Concentration required to inhibit human immunodeficiency virus-1 induced cytopathicity in MT-4 cells by 50%; format: functional, cell-based; how it was run: as §3
E6SM [30] = test: Concentration required to reduce herpes simplex virus-2(Lyons) inducted cytopathicity by 50% (E6SM cells); format: functional, cell-based; settings: Homo sapiens; how it was run: as §2
[31] = system: Human immunodeficiency virus 2; test: Concentration required to inhibit by 50% human immunodeficiency virus-2 induced syncytium formation upon coculturing persistently HIV-infected HUT-78 cells with MOLT-4 cells; settings: HUT-78, MOLT-4

Compound	CC50 (CEM-4 [1]) [µM]	IC50 (CEM-4 [2]) [µM]	minimum cytotoxic concentration (E6SM [3]) [µM]	IC50 (E6SM [4]) [µM]	IC50 (E6SM [5]) [µM]	IC50 (E6SM [6]) [µM]	IC50 (E6SM [7]) [µM]	IC50 (E6SM [8]) [µM]	IC50 (E6SM [9]) [µM]	IC50 (E6SM [10]) [µM]	IC50 (Vaccinia virus) [µM]	IC50 [11] [µM]	IC50 (HEL [12]) [µM]	IC50 (HeLa [15]) [µM]	IC50 (HeLa [16]) [µM]	IC50 (HeLa [17]) [µM]	IC50 (HeLa [18]) [µM]	CC50 (MT4 [19]) [µM]	IC50 (MT4 [20]) [µM]	IC50 (Vero [21]) [µM]	also measured
CO[C@H]1O[C@H](COCCCSCC(=O)O)[C@@H](OCCCSCC(=O)O)[C@@H](OCCCSCC(=O)O)[C@H]1OCCCSCC(=O)O	> 370	> 370	–	–	–	–	–	–	–	–	–	–	–	–	–	–	–	–	–	–	–
CO[C@H]1O[C@H](COCCCSC(CC(=O)O)C(=O)O)[C@@H](OCCCSC(CC(=O)O)C(=O)O)[C@@H](OCCCSC(CC(=O)O)C(=O)O)[C@H]1OCCCSC(CC(=O)O)C(=O)O (stereo partly drawn)	> 265	69	–	–	–	–	–	–	–	–	–	–	–	–	–	–	–	–	–	–	–
CO[C@H]1O[C@H](COCCCSCCC(=O)O)[C@@H](OCCCSCCC(=O)O)[C@@H](OCCCSCCC(=O)O)[C@H]1OCCCSCCC(=O)O	> 346	> 346	–	–	–	–	–	–	–	–	–	–	–	–	–	–	–	–	–	–	–
O=S(=O)(O)CCSCCCOC[C@H]1O[C@@](COCCCSCCS(=O)(=O)O)(O[C@H]2O[C@H](COCCCSCCS(=O)(=O)O)[C@@H](OCCCSCCS(=O)(=O)O)[C@H](OCCCSCCS(=O)(=O)O)[C@H]2OCCCSCCS(=O)(=O)O)[C@@H](OCCCSCCS(=O)(=O)O)[C@@H]1OCCCSCCS(=O)(=O)O	> 50.6	> 50.6	> 203	> 203	> 101	> 101	> 101	> 101	> 101	> 101	> 101	> 127	> 25	> 101	> 51	> 51	> 51	> 127	> 127	> 101	IC50 (HEL [13]): > 25 µM; IC50 (HEL [14]): > 25 µM; IC50 (Vero [22]): > 101 µM; IC50 (Vero [23]): > 25 µM; IC50 (Vero [24]): > 101 µM; IC50 (Vero [25]): > 25 µM; IC50 (Vero [26]): > 101 µM; IC50 (Vero [27]): > 101 µM; IC50 (Vero [28]): > 101 µM; IC50 (MT4 [29]): > 127 µM; IC50 (E6SM [30]): > 101 µM; IC50 [31]: > 127 µM
O=C(O)CCSCCCOC[C@H]1O[C@@](COCCCSCCC(=O)O)(O[C@H]2O[C@H](COCCCSCCC(=O)O)[C@@H](OCCCSCCC(=O)O)[C@H](OCCCSCCC(=O)O)[C@H]2OCCCSCCC(=O)O)[C@@H](OCCCSCCC(=O)O)[C@@H]1OCCCSCCC(=O)O	> 59.3	> 59.3	> 237	> 237	> 237	> 237	> 237	> 237	> 237	> 237	> 237	> 148	> 30	> 119	> 119	> 119	> 119	> 148	> 148	> 119	IC50 (Vero [22]): > 59 µM; IC50 (Vero [23]): > 12 µM; IC50 (Vero [24]): > 59 µM; IC50 (Vero [25]): > 12 µM; IC50 (Vero [26]): > 59 µM; IC50 (Vero [27]): > 59 µM; IC50 (Vero [28]): > 59 µM; IC50 (MT4 [29]): 29 µM; IC50 (E6SM [30]): > 119 µM; IC50 [31]: > 148 µM
